Measurements from ChEMBL document CHEMBL1773069, “Marinoquinolines A-F, pyrroloquinolines from Ohtaekwangia kribbensis (Bacteroidetes)” (J Nat Prod, 2011).
Converted amounts (≈) assume the structure as drawn. The source made the active and inactive calls. The rule behind the calls is not given here.

Legend:
[1] = test system: Schizosaccharomyces pombe; assay: Antifungal activity against Schizosaccharomyces pombe after 24 to 48 hrs; type: functional
In short: (§1)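 Broth microdilution in 96-well plates. Bacteria were grown in EBS medium. Yeasts and fungi were grown in MYC medium (1.0% phytone peptone, 1.0% glucose, 50 mM HEPES, pH 7.0). Inoculum was test organism diluted 1:100 in medium. Compound was diluted 1:1 serially from 33.5 to […] μg/mL. Plates were shaken at 600 rpm, 30 °C, for 24–48 h. MIC was the lowest concentration preventing visible growth.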

[2] = test system: Trypanosoma brucei rhodesiense; assay: Antiparasitic activity against Trypanosoma brucei rhodesiense STIB 900 trypomastigotes; type: functional, organism-based
HUVEC = assay: Cytotoxicity against HUVEC after 5 days by MTT assay; type: cell-based; conditions: Homo sapiens, 120 h
In short: (§2)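 Culture media were DMEM for KB-3-1 and L929, EBM-2 for HUVEC and RPMI for MCF-7, each with 10% FBS, at 37 °C under 10% CO2. Serial dilutions from a 1 mg/mL methanol stock were added to cell suspension (50 000/mL). After 5 days, MTT was read at 590 nm. IC50 (50% growth inhibition versus control) came from dose–response curves. Methanol served as negative control.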

Escherichia coli [3] = assay: Antimicrobial activity against Escherichia coli after 24 to 48 hrs; type: functional, organism-based; in short: as §1
Plasmodium falciparum = assay: Antimalarial activity against Plasmodium falciparum K1 intra-erythrocytic form; type: functional, organism-based
Trypanosoma cruzi = assay: Antiparasitic activity against Trypanosoma cruzi Tulahuen C4 amastigotes; type: functional, organism-based
Leishmania donovani = assay: Antileishmanial activity against Leishmania donovani MHOM-ET-67/L82 axenic amastigotes; type: functional, organism-based
[4] = Cytotoxicity against human KB-3-1 cells after 5 days by MTT assay; type: functional, cell-based; conditions: KB 3-1, 120 h; in short: as §2
L929 = assay: Cytotoxicity against mouse L929 cells after 5 days by MTT assay; type: functional, cell-based; conditions: L929, 120 h; in short: as §2
Mucor hiemalis = assay: Antifungal activity against Mucor hiemalis after 24 to 48 hrs; type: functional; in short: as §1
Nocardia sp. = assay: Antibacterial activity against Nocardia flava after 24 to 48 hrs; type: functional; in short: as §1
L6 = assay: Cytotoxicity against rat L6 cells by MTT assay; type: cell-based
Micrococcus luteus = assay: Antibacterial activity against Micrococcus luteus after 24 to 48 hrs; type: functional; in short: as §1
MCF7 = assay: Cytotoxicity against human MCF7 cells after 5 days by MTT assay; type: functional, cell-based; conditions: MCF7, 120 h; in short: as §2
Rhodotorula glutinis = assay: Antifungal activity against Rhodotorula glutinis after 24 to 48 hrs; type: functional; in short: as §1
Escherichia coli [5] = assay: Antimicrobial activity against Escherichia coli at 33.5 ug/ml after 24 to 48 hrs; type: functional, organism-based
[6] = test system: Schizosaccharomyces pombe; assay: Antifungal activity against Schizosaccharomyces pombe at 33.5 ug/ml after 24 to 48 hrs; type: functional, organism-based

| SMILES | IC50 [2] | IC50 (Plasmodium falciparum) | IC50 (Trypanosoma cruzi) | IC50 (Leishmania donovani) | IC50 (HUVEC) | IC50 [4] | IC50 (L929) | IC50 (L6) | IC50 (MCF7) | also measured |
| --- | --- | --- | --- | --- | --- | --- | --- | --- | --- | --- |
| c1ccc(Cc2nc3ccccc3c3cc[nH]c23)cc1 [MARINOQUINOLINE C] | 42.2 µM | 5.5 µM | 28.3 µM | 58.8 µM | 0.55 µg/mL (≈ 2.13 µM) | 2 µg/mL (≈ 7.74 µM) | 5.4 µg/mL (≈ 20.9 µM) | 39.1 µM | 2.6 µg/mL (≈ 10.1 µM) | MIC [1]: 33.5 µg/mL (≈ 130 µM); MIC (Rhodotorula glutinis): 33.5 µg/mL (≈ 130 µM) |
| Cc1nc2ccccc2c2cc[nH]c12 [MARINOQUINOLINE A] | 54.4 µM | 9.8 µM | 29.5 µM | > 549 µM | 1.5 µg/mL (≈ 8.23 µM) | 2.2 µg/mL (≈ 12.1 µM) | 5.5 µg/mL (≈ 30.2 µM) | 30.6 µM | 3.5 µg/mL (≈ 19.2 µM) | Activity (Escherichia coli [5]): Active |
| COc1cc([C@@H]2c3cc4c(cc3[C@H](O)[C@H]3COC(=O)[C@H]23)OCO4)cc(OC)c1OC [PODOFILOX] |  |  |  |  |  |  |  | 0.021 µM |  |  |
| CC[C@]1(O)C[C@@H]2CN(CCc3c([nH]c4ccccc34)[C@@](C(=O)OC)(c3cc4c(cc3OC)N(C)[C@H]3[C@@](O)(C(=O)OC)[C@H](OC(C)=O)[C@]5(CC)C=CCN6CC[C@]43[C@@H]65)C2)C1 [VINBLASTINE] |  |  |  |  |  | 0.0086 µg/mL (≈ 0.0106 µM) | 0.018 µg/mL (≈ 0.0222 µM) |  |  |  |
| Nc1nc(N)nc(Nc2ccc([As]3SCC(CO)S3)cc2)n1 (centres undefined) [MELARSOPROL] | 0.012 µM |  |  |  |  |  |  |  |  |  |

Further lines, with some results ahead:

| IC50 [2] | IC50 (Plasmodium falciparum) | IC50 (Trypanosoma cruzi) | IC50 (Leishmania donovani) | SMILES | IC50 (HUVEC) | IC50 [4] | IC50 (L929) | IC50 (L6) | IC50 (MCF7) | also measured |
| --- | --- | --- | --- | --- | --- | --- | --- | --- | --- | --- |
| 61.2 µM | 15 µM | 27 µM | 120 µM | Oc1ccc(Cc2nc3ccccc3c3cc[nH]c23)cc1 [MARINOQUINOLINE D] | 2.5 µg/mL (≈ 9.11 µM) | 3.2 µg/mL (≈ 11.7 µM) | 1.1 µg/mL (≈ 4.01 µM) | 66.4 µM | 3.2 µg/mL (≈ 11.7 µM) | Activity [1]: inactive; Activity (Escherichia coli [3]): inactive; Activity (Mucor hiemalis): inactive; Activity (Nocardia sp.): inactive; Activity (Micrococcus luteus): inactive; Activity (Rhodotorula glutinis): inactive |
| 39 µM | 1.7 µM | 21.8 µM | 16.1 µM | O=C(c1c[nH]c2ccccc12)c1nc2ccccc2c2cc[nH]c12 [MARINOQUINOLINE F] | 2.8 µg/mL (≈ 8.99 µM) | 0.3 µg/mL (≈ 0.964 µM) | 4.1 µg/mL (≈ 13.2 µM) | 12.5 µM | 1.6 µg/mL (≈ 5.14 µM) | Activity [6]: Active |
| 51.5 µM | 7.6 µM | 23.6 µM | 63.9 µM | c1ccc2c(c1)nc(-c1c[nH]c3ccccc13)c1[nH]ccc12 [MARINOQUINOLINE E] | 5.8 µg/mL (≈ 20.5 µM) | 4.5 µg/mL (≈ 15.9 µM) | 5.5 µg/mL (≈ 19.4 µM) | 35.6 µM | 1.9 µg/mL (≈ 6.71 µM) | MIC [1]: 33.5 µg/mL (≈ 118 µM); MIC (Mucor hiemalis): 33.5 µg/mL (≈ 118 µM); MIC (Nocardia sp.): 33.5 µg/mL (≈ 118 µM); MIC (Micrococcus luteus): 33.5 µg/mL (≈ 118 µM); MIC (Rhodotorula glutinis): 33.5 µg/mL (≈ 118 µM) |
